Laboratory results from ChEMBL document CHEMBL5126672, “Discovery of κ Opioid Receptor (KOR)-Selective d-Tetrapeptides with Improved In Vivo Antinociceptive Effect after Peripheral Administration” (ACS Med Chem Lett, 2022).
Active and inactive are the calls of the source. No cut-off for these calls is given here. Square brackets hold non-standard residues; d marks the D form. Peptide text beside a SMILES is read from it. dNle = CCCC[C@@H](N)C(=O)O

Assays:
[1] = target: T1, Kappa-type opioid receptor (Cavia porcellus, UniProt P41144); assay: Displacement of [3H]-HS665 from KOR in guinea pig brain membranes; type: cell membranes, Membrane
T1 sequence (P41144 whole entry): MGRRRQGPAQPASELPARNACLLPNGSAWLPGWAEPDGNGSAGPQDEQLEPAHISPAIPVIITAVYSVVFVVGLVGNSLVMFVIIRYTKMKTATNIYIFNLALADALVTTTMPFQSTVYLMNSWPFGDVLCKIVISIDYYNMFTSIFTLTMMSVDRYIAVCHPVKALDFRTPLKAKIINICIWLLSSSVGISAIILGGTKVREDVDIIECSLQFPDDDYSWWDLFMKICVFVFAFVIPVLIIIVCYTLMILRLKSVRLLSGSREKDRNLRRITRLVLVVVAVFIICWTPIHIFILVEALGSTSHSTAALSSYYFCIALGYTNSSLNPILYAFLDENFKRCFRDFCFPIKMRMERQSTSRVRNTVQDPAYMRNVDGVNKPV

[2] = target: T1, Kappa-type opioid receptor; assay: (§1) Agonist activity at KOR in guinea pig brain membranes assessed as stimulation of [35S]GTPgammaS binding measured after 1 hr by liquid scintillation counting analysis; type: functional, cell membranes, Membrane
[3] = target: Kappa-type opioid receptor (Cavia porcellus) (UniProt P41144); assay: as §1; type: functional, cell membranes; details: Membrane, filed as agonist, DDE = dose-dependent effect
Sequence of Kappa-type opioid receptor (Cavia porcellus) (P41144 whole entry): as above

Mus musculus [4] = assay: Antinociceptive activity in CD-1 mouse assessed as maximum possible effect at 10 nmol, icv measured after 15 to 120 mins by tail-flick test; type: functional, organism-based; details: time 15-120 min
Summary of the method: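 Tail flick test in mice after intracerebroventricular injection of 10 nmol/mouse, with vehicle-treated and U50,488H control groups. Antinociception was expressed as maximum possible effect. N = 7 per group.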

Mus musculus [5] = assay: Antinociceptive activity in formalin-induced CD-1 mouse model of nociception assessed as reduction in total time spent in paw licking during early phase at 100 nmol, sc pretreated for 15 mins followed by formalin challenge measured up to 10 mins by formalin test; type: functional, organism-based; details: time 25.0 min
Summary of the method: (§2)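 Subcutaneous injection into the mouse paw at 100 nmol/mouse, given 15 min before formalin challenge. Nociceptive behaviour was scored in the early and late phases against vehicle and U50,488H groups. Analysis used one-way ANOVA with Tukey's multiple comparisons test.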

Mus musculus [6] = assay: Antinociceptive activity in formalin-induced CD-1 mouse model of nociception assessed as reduction in total time spent in paw licking during late phase at 100 nmol, sc pretreated for 15 mins followed by formalin challenge measured after 10 to 40 mins by formalin test; type: functional, organism-based; details: time 15-55 min; summary of the method: as §2
Mus musculus [7] = assay: Antinociceptive activity in CD-1 mouse assessed as maximum possible effect at 20 umol/kg, iv measured after 15 to 120 mins by tail-flick test; type: functional, organism-based; details: dose 20.0 µmol/kg, time 15-120 min
Summary of the method: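 Intravenous dosing at 20 μmol/kg in mice, followed by tail flick testing with antinociception expressed as maximum possible effect. Vehicle-treated animals served as controls. N = 8.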

[8] = Cmax in C57/BL6 mouse plasma at 13.9 mg/kg, iv administered via bolus by LC-MS/MS analysis; type: ADME, organism-based; parameters: dose 13.9 mg/kg, route iv
Summary of the method: (§3)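 Single intravenous bolus given to mice. Plasma concentrations were measured, and noncompartmental analysis gave Cmax, Tmax, t1/2 and AUC extrapolated to infinity. The calibration range was 10–1000 nM, with correlation coefficient >0.99 and the curve fit with 1/x2 weighting.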

[9] = Tmax in C57/BL6 mouse plasma at 13.9 mg/kg, iv administered via bolus by LC-MS/MS analysis; type: ADME, organism-based; summary of the method: as §3
[10] = Half life in C57/BL6 mouse plasma at 13.9 mg/kg, iv administered via bolus by LC-MS/MS analysis; type: ADME, organism-based; summary of the method: as §3
[11] = AUC (infinity) in C57/BL6 mouse plasma at 13.9 mg/kg, iv administered via bolus by LC-MS/MS analysis; type: ADME, organism-based; parameters: time infinity, dose 13.9 mg/kg, route iv; summary of the method: as §3
[12] = Drug uptake in C57/BL6 mouse brain at 13.9 mg/kg, iv administered via bolus by LC-MS/MS analysis; type: ADME, organism-based; details: in vivo, BLD = below limit of detection
Summary of the method: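 Single intravenous bolus given to mice. Brain homogenates were analysed for drug exposure against a calibration curve spanning 10–1000 nM, fit with 1/x2 weighting.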

| Structure (SMILES) | Ki [1] | EC50 [2] | Activity [3] | Activity (Mus musculus [4]) | Activity (Mus musculus [5]) | Activity (Mus musculus [6]) | Activity (Mus musculus [7]) | Cmax [8] | Tmax [9] | half-life [10] | AUC(0-inf) [11] | Drug uptake [12] |
| --- | --- | --- | --- | --- | --- | --- | --- | --- | --- | --- | --- | --- |
| CCCC[C@@H](NC(=O)[C@H]1Cc2ccccc2CN1C(=O)[C@H](N)Cc1ccccc1)C(=O)N[C@H](CCCNC(=N)N)C(N)=O | 3.63 nM | 7.94 nM | – | – | – | – | – | – | – | – | – | – |
| CCCC[C@@H](NC(=O)[C@@H](Cc1cccc(F)c1)NC(=O)[C@H](N)Cc1ccccc1)C(=O)N[C@H](CCCNC(=N)N)C(N)=O | 3 nM | 1860 nM | Dde | Active | Active | Active | – | – | – | – | – | – |
| CCCC[C@@H](NC(=O)[C@@H](Cc1ccccc1)NC(=O)[C@H](N)Cc1cccc(F)c1)C(=O)N[C@H](CCCNC(=N)N)C(N)=O | 1.28 nM | 22.4 nM | Dde | Active | Active | Active | Active | – | – | – | – | – |
| Oc1cccc(CCN(CCc2ccccc2)CC2CCC2)c1 | 1.91 nM | – | – | – | – | – | – | – | – | – | – | – |
| CCCC[C@@H](NC(=O)[C@@H](Cc1ccccc1)NC(=O)[C@H](N)Cc1ccccc1F)C(=O)N[C@H](CCCNC(=N)N)C(N)=O | 4.35 nM | 1350 nM | – | Active | Active | Active | – | – | – | – | – | – |
| CCCC[C@@H](NC(=O)[C@@H](Cc1ccccc1)NC(=O)[C@H](N)Cc1ccc(O)cc1)C(=O)N[C@H](CCCNC(=N)N)C(N)=O | 1.11 nM | 9550 nM | Dde | – | – | – | – | – | – | – | – | – |
| CCCC[C@@H](NC(=O)[C@@H](Cc1ccc(F)cc1)NC(=O)[C@H](N)Cc1ccccc1)C(=O)N[C@H](CCCNC(=N)N)C(N)=O | 0.92 nM | 955 nM | – | Active | Active | Active | Active | 109 nM | 15 min | 20.6 min | 0.0842 µM·h | Bld |
| CCCC[C@@H](NC(=O)[C@@H](Cc1ccccc1)NC(=O)[C@H](N)Cc1ccccc1)C(=O)N[C@H](CCCNC(=N)N)C(N)=O (H-[dF][dF][dNle][dR]-NH2) | 2.33 nM | 26.3 nM | – | Active | – | – | – | 93 nM | 5 min | 12.7 min | 0.0364 µM·h | Bld |
| CCCC[C@@H](NC(=O)[C@@H](Cc1ccccc1)NC(=O)[C@H](N)Cc1c[nH]c2ccccc12)C(=O)N[C@H](CCCNC(=N)N)C(N)=O | 3.07 nM | 5.13 nM | Dde | – | – | – | – | – | – | – | – | – |
